Screens deposited in PubChem by several laboratories.
Runt-SMMHC FRET – inhibitors of RUNX1 Runt–CBFb-SMMHC binding, primary screen, biochemical, FRET, Cerulean-Runt, Venus-CBFb-SMMHC, uHTS. inhibition, % at 20 µM. Runt-related transcription factor 1 (Homo sapiens) + Core-binding factor subunit beta …. 0.74% of 220,000 active. Cerulean-Runt/Venus-CBFb-SMMHC FRET ratio 530/480, 1 h. AID 1434, 2008;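 active = mean inhibition across duplicate retests at 20 µM reaching about 50%, limit read from the data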;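 note: 0% = DMSO wells and 100% = wells with excess untagged CBFb-SMMHC; inhibitors lower the FRET ratio by blocking Runt binding to CBFb-SMMHC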
Hck-Nef inh – inhibitors of Nef-activated human Hck kinase, primary screen, biochemical, Z-Lyte FRET, 384-well, Hck-YEEI; 0.68% of 220,000 active; inhibition, % at 20 µM; Recombinant Hck-YEEI plus Nef, Z-Lyte FRET kinase assay; Tyrosine-protein kinase HCK (Homo sapiens), P08631; AID 463187, 2010;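 active = Hck-Nef kinase inhibition above about 50%, limit read from the data; inactive = inhibition below that limit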;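 note: 0% = DMSO with Hck plus Nef and 100% = Hck alone without Nef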
Target sequence (P08631 whole entry, looked up): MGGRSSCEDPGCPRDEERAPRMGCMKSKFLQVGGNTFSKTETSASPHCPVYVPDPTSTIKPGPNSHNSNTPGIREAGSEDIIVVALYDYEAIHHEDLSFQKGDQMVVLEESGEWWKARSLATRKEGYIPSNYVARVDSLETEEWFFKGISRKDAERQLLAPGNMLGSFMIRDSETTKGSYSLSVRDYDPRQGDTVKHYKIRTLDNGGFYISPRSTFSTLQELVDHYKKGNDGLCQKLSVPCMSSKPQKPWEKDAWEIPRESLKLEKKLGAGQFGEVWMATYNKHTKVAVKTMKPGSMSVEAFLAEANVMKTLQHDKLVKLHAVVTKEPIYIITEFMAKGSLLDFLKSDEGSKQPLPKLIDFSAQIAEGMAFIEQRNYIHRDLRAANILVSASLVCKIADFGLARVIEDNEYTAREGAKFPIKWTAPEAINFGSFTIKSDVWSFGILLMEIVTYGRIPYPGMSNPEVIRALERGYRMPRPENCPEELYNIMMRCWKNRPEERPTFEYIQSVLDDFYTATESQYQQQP
RanGTP-Impb inh – inhibitors of RanGTP-importin-beta interaction, primary screen, biochemical, FRET, CFP-Ran, YFP-importin-beta, homogeneous; Ran GTPase (GTP-bound) - importin-beta complex; cell-free CFP-Ran/YFP-importin-beta FRET ratio; inhibition, % (concentration not given with the values); 1.1% of 300,000 active; AID 2216, 2009;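 active = more than half of the replicate wells show a fall in the fluorescence ratio signal beyond about 16%, limit read from the data, passing the limit was not always enough; inconclusive = exactly half of the replicate wells pass the set limit; inactive = fewer than half of replicates pass the limit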;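 note: 0% = DMSO wells and 100% = Ran loaded with GDP instead of GTP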
Runt-CBFb FRET – inhibitors of RUNX1 Runt–CBFb binding, primary screen, biochemical, FRET, Cerulean-Runt, Venus-CBFb, uHTS | Runt-related transcription factor 1 (Homo sapiens) + Core-binding factor subunit beta … | Cerulean-Runt/Venus-CBFb FRET ratio 530/480, 1 h | inhibition, % at 20 µM | 0.46% of 220,000 active;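 active = inhibition over about 50% at 20 µM in the single-dose screen, limit read from the data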;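 note: 0% = DMSO wells and 100% = excess unlabeled CBFb competitor control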
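Buffer or medium: Tris pH 7.5 buffer with BSA. Assay system: Cerulean-labeled Runt domain protein. Amount: each fluorescent fusion protein 100 nM. Read-out basis: loss of energy transfer signal. Incubation: 1 h compound exposure, room temperature. Probe or stimulus: Venus-CBFb binding partner, 100 nM. Detection: FRET, excitation 422 nm, emission at 530 and 480 nm.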
TbHK1 inh – Trypanosoma brucei hexokinase 1 inhibitors, primary screen, biochemical, G6PDH-coupled NADH absorbance, MLSCN library; hexokinase 1 [Trypanosoma brucei]; recombinant TbHK1, G6PDH-coupled NADH A340; inhibition, % at 10 µM; 0.11% of 220,000 active;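 active = inhibition of 50% or more in the single-dose primary screen; inactive = inhibition below 50%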
p97 inhibitor – inhibitors of human p97 ATPase, primary screen, biochemical; Transitional endoplasmic reticulum ATPase (Homo sapiens), P55072; recombinant p97 ATPase, Kinase-Glo ATP luminescence, 3 h; inhibition, % at 8 µM; 0.42% of 220,000 active; AID 1481, 2009; in the data active = inhibition above about 15%;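 note: 0% = DMSO vehicle and 100% = wells lacking enzyme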
Hck Nef conf – retest of Hck:Nef kinase inhibitor hits, confirmation, biochemical, Z-Lyte FRET, 384-well, p-Tyr peptide counterscreen. shares compounds with Hck-Nef inh. Recombinant Hck-YEEI:Nef, Z-Lyte FRET kinase assay. calls only at 10 µM. 28% of 1,300 active. AID 463188, 2010;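 active = average inhibition of at least 50%, with Z-scores no higher than 3 in both the phospho-tyrosine peptide and fluorescence counterscreens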
Active calls of the source: *; i = inactive; ? = inconclusive; / = not tested or not shown; + = active, no number. Most compounds without a hit are left out; they make up all but 2.1% or so of the library.

SMILES	Runt-SMMHC FRET	Hck-Nef inh	RanGTP-Impb inh	Runt-CBFb FRET	TbHK1 inh	p97 inhibitor	Hck Nef conf
CN=c1scc(-c2ccco2)n1/N=C/c1ccc(O)c(O)c1	9	51*	-2	7	-19	6	i
COc1cc(NS(=O)(=O)c2ccc(NC(=S)NC(=O)/C=C/c3ccco3)cc2)ncn1	8	91*	0	15	-11	1	+
OCCCNc1ncnc2oc(-c3ccccc3)c(-c3ccccc3)c12	/	/	-4	/	/	/	/
NC(=S)N/N=C/c1coc2ccc(Cl)cc2c1=O	0	66*	0	1	-3	-1	+
CCN1CCc2c(sc(NC(=O)CN3C(=O)c4ccccc4C3=O)c2C(N)=O)C1	102*	27	-4	62*	-3	7	/
CCNc1nc(OC)nc(N(OC)S(=O)(=O)c2ccc(C)cc2)n1	/	/	2	/	/	/	/
CCOC(=O)c1sc(NC(=O)C(C)Sc2nc(N)cc(=O)[nH]2)nc1C (configuration not stated)	-4	15	3	1	-1	5	/
O=C1NC(c2ccc(Br)cc2)Nc2sc3c(c21)CCC3 (configuration not stated)	-11	0	-4	10	-8	1	/
O=C(CCN1C(=O)c2ccccc2S1(=O)=O)NCc1ccccc1	/	/	0	/	/	/	/
CCOc1ccc(CN(C)C(=O)[C@H](Cc2ccccc2)NC(=O)OCc2ccccc2)cc1OC	/	/	0	/	/	/	/
O=C(COc1ccc(/C=N/NC(=O)c2cc3ccccc3o2)cc1Br)Nc1ccccc1	-17	79*	2	-2	-19	3	+
CCc1cccc(C)c1NC(=S)N(CCN(C)C)Cc1cccs1	2	-9	54*	2	5	-4	/
O=C(CN1C(=O)CSc2ncccc21)Nc1ccccc1F	/	/	5	/	/	/	/
COc1ccc2cc(N=Cc3nc(-c4ccc(C)cc4)oc3O)cnc2c1	-158	59*	7	-14	-23	-5	i
C[C@H](NC(=O)c1ccco1)C(=O)NCCc1ccc(S(N)(=O)=O)cc1	1	17	-5	2	-7	8	/
O=C(O)CCC(=O)NNc1ncnc2ccccc12	-7	52*	2	3	-16	3	i
Cc1ccc(Oc2ccc(C(F)(F)F)cc2[N+](=O)[O-])c([N+](=O)[O-])n1	0	52*	-2	1	1	-3	i
CCN1C(=O)c2ccc(C(=O)Nc3cccc(C(=O)O)c3)cc2C1=O	/	/	1	/	/	/	/
CC(=O)/C(=C(/O)c1ccccc1)c1nc2ccccc2[nH]1	3	124*	5	-2	-12	3	+
O=C(CN1CC[n+]2c(-c3ccccc3)csc21)c1ccc(Br)cc1	3	67*	0	5	-5	3	+
O=C(CCc1ccc(O)cc1)N/N=C/c1coc2ccccc2c1=O	3	67*	2	0	-23	6	+
CCOC(=O)c1c(NC(=O)CCS(=O)(=O)c2ccccc2)sc2c1CCN(C(C)C)C2	/	/	127*	/	/	/	/
O=C(CC1SC(=O)N(c2ccccc2)C1=O)Nc1ccccc1 (configuration not stated)	5	6	-10	4	1	2	/
CCCn1c(=NC(=O)c2ccco2)c(C(=O)OCC)cc2c(=O)n3ccccc3nc21	56*	63*	116*	19	-17	0	i
CCCN1C(=O)/C(=c2\sc3nc(=O)c(Cc4ccc(C)cc4)nn3c2=O)c2ccccc21	-1	52*	3	5	-23	-2	i
SMILES	Runt-SMMHC FRET	Hck-Nef inh	RanGTP-Impb inh	Runt-CBFb FRET	TbHK1 inh	p97 inhibitor	Hck Nef conf
O=c1c2c(-c3ccc(Cl)cc3)csc2ncn1/N=C/c1cccc([N+](=O)[O-])c1O	-2	89*	4	-4	-5	3	+
Cc1ccc(-n2c(=O)cc(N3CCC(C)CC3)[nH]c2=O)cc1	0	2	2	0	0	3	/
CCOc1ccc(NC(=O)c2ccc(NC(=S)NC3CC3)cc2)cc1	-1	22	-5	6	1	1	/
COc1cc(C2C3=C(CCCC3=O)Nc3ccc4ncccc4c32)ccc1O (configuration not stated)	2	-15	-2	4	-7	5	/
CCN(CC)c1ccc(/C=C2/C(=O)c3ccc(C(=O)O)cc3C2=O)cc1	-92	55*	/	-31	34	6	i
COc1cccc(/C=N/NC(=O)c2cnn(-c3ccccc3)c2N)c1	-2	94*	4	1	-13	9	i
Cc1ccc(C2CCN(C(=S)Nc3cccc(C)c3)C2)cc1 (configuration not stated)	4	-4	-1	-2	-8	4	/
Cc1c(OCC(=O)NCc2cccnc2)ccc2c3c(c(=O)oc12)CCC3	/	/	-2	/	/	/	/
CN(C(=O)CSc1nnc(CN2CCCC2)n1Cc1ccccc1)c1ccccc1	/	/	1	/	/	/	/
Cc1cccc(NC(=O)C2Cc3ccccc3O/C2=N\O)c1 (configuration not stated)	/	/	-1	/	/	/	/
CC(C)(C)c1ccccc1NC(=S)NC1CCCC1	/	/	-2	/	/	/	/
COc1ccc(C(=O)NCc2nnc(SCC(=O)c3ccc(F)cc3)n2C)cc1OC	/	/	4	/	/	/	/
O=C(NNC(=O)C12CC3CC(CC(C3)C1)C2)c1csc(N2CCOCC2)n1	/	/	8	/	/	/	/
CC(=O)Nc1ccc(S(=O)(=O)Nc2nc3ccccc3nc2Nc2ccc(N)cc2)cc1	-2	15	8	-8	-29	3	/
